Results collected from several papers.
Values after ≈ are worked out from the molar mass of the structure shown.

COc1ccc(-c2[nH]c3c(C)c(C)ccc3c2C(=O)c2cc(OC)c(OC)c(OC)c2)cc1O  IC50 (tubulin polymerisation, inhibitor, absorbance): > 20 µM
CC[C@@]1(O)C(=O)OCc2c1cc1n(c2=O)Cc2cc3ccccc3nc2-1  IC50 (LS174T; cell growth or viability, MTT; 48 h): 31.6 µM
OC(Cn1cncn1)(Cn1cncn1)c1ccc(F)cc1F  MIC (Nakaseomyces glabratus; microbial growth, broth dilution; ATCC2001): 2 µg/mL
N.N.[Cl][Pt][Cl]  IC50 (HaCaT; cell growth or viability, MTT; 48 h): 14.2 µM
Oc1c(Cl)cc(Cl)cc1-c1[nH]c(Cl)c(Cl)c1Cl  MIC (Bacillus subtilis; microbial growth; ATCC6051): 0.04 µM
O=C/C=C/c1ccccc1  MFC (Cryptococcus neoformans; microbial killing, broth dilution; clinical isolate): 200 µg/mL (≈ 1510 µM)
COc1ccc(-c2[nH]c3c(OC)c(OC)c(OC)cc3c2C(=O)c2cc(OC)c(OC)c(OC)c2)cc1O  IC50 (tubulin polymerisation, inhibitor, absorbance): > 20 µM
Oc1c(Br)cc(Br)cc1-c1[nH]c(Br)c(Br)c1Br  MIC (Bacillus subtilis; microbial growth; ATCC6051): 0.01 µM
